Source: ChEMBL document CHEMBL1147057, “Virstatin inhibits dimerization of the transcriptional activator ToxT” (Proc Natl Acad Sci U S A, 2007)
Active and inactive are the calls of the source. No cut-off for these calls is given here.

How the values were obtained:
[1] = biological target: T1, TCP pilus virulence regulatory protein (Vibrio cholerae serotype O1 (strain ATCC 39541 / Classical Ogawa 395 /O395)) (UniProt A5F384); assay: Inhibition of Vibrio cholerae wild type ToxT-mediated transcription of ctx promoter at 50 uM
T1 sequence (whole entry): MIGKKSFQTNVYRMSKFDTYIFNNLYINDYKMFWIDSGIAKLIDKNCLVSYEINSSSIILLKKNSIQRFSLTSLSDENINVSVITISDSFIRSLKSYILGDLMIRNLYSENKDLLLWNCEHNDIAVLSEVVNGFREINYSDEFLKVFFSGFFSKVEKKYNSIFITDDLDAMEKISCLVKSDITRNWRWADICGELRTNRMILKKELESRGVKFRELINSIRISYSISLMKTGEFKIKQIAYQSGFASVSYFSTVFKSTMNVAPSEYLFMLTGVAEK

[2] = biological target: T1, TCP pilus virulence regulatory protein (Vibrio cholerae serotype O1 (strain ATCC 39541 / Classical Ogawa 395 /O395)); assay: Inhibition of ToxT-mediated transcriptional activation of ctxAB promoter in Vibrio cholerae O395deltalacZ assessed as beta-galactosidase expression at 100 uM relative to control; design: scale not given: the % may be the effect or the level left
[3] = biological target: T1, TCP pilus virulence regulatory protein (Vibrio cholerae serotype O1 (strain ATCC 39541 / Classical Ogawa 395 /O395)); assay: Inhibition of maltose binding protein-fused Vibrio cholerae ToxT monomer by gel filtration method
[4] = biological target: T1, TCP pilus virulence regulatory protein (Vibrio cholerae serotype O1 (strain ATCC 39541 / Classical Ogawa 395 /O395)); assay: Inhibition of Vibrio cholerae wild type ToxT N-terminal domain dimerization expressed in Escherichia coli assessed as beta-galatosidase reporter gene expression at 50 uM by bacterial two-hybrid system
Summary of the method: (§1)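 Bacterial two-hybrid: identical toxT N-terminal segments fused to Zif (pACTrAp-Zif) and ω (pBRGpω) and co-transformed into E. coli KDZif1ZΔtolC. Cultures grown overnight with or without 10 μM IPTG and virstatin (10–50 μM), then subcultured into the same conditions. lacZ reporter activity measured by β-galactosidase assay in triplicate; a representative experiment is reported.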

[5] = biological target: T1, TCP pilus virulence regulatory protein (Vibrio cholerae serotype O1 (strain ATCC 39541 / Classical Ogawa 395 /O395)); assay: Inhibition of ToxT-mediated transcriptional activation of acfD promoter in Vibrio cholerae O395deltalacZ assessed as beta-galactosidase expression at 100 uM relative to control; design: scale not given: the % may be the effect or the level left
[6] = biological target: T1, TCP pilus virulence regulatory protein (Vibrio cholerae serotype O1 (strain ATCC 39541 / Classical Ogawa 395 /O395)); assay: Inhibition of ToxT-mediated transcriptional activation of aldA promoter in Vibrio cholerae O395deltalacZ assessed as beta-galactosidase expression at 100 uM relative to control; design: scale not given: the % may be the effect or the level left
[7] = biological target: T1, TCP pilus virulence regulatory protein (Vibrio cholerae serotype O1 (strain ATCC 39541 / Classical Ogawa 395 /O395)); assay: Inhibition of ToxT-mediated transcriptional activation of acfA promoter in Vibrio cholerae O395deltalacZ assessed as beta-galactosidase expression at 100 uM relative to control; design: scale not given: the % may be the effect or the level left
[8] = biological target: T1, TCP pilus virulence regulatory protein (Vibrio cholerae serotype O1 (strain ATCC 39541 / Classical Ogawa 395 /O395)); assay: Inhibition of ToxT-mediated transcriptional activation of tcpI promoter in Vibrio cholerae O395deltalacZ assessed as beta-galactosidase expression at 100 uM relative to control; design: scale not given: the % may be the effect or the level left
Vibrio cholerae [9] = assay: Inhibition of maltose binding protein-fused Vibrio cholerae ToxT L113P mutant monomer by gel filtration method
[10] = biological target: T1, TCP pilus virulence regulatory protein (Vibrio cholerae serotype O1 (strain ATCC 39541 / Classical Ogawa 395 /O395)); assay: Inhibition of ToxT-mediated transcriptional activation of tagA promoter in Vibrio cholerae O395deltalacZ assessed as beta-galactosidase expression at 100 uM relative to control; design: scale not given: the % may be the effect or the level left
[11] = biological target: T1, TCP pilus virulence regulatory protein (Vibrio cholerae serotype O1 (strain ATCC 39541 / Classical Ogawa 395 /O395)); assay: Inhibition of Vibrio cholerae wild type ToxT N-terminal domain dimerization expressed in Escherichia coli assessed as beta-galatosidase reporter gene expression at 20 uM by bacterial two-hybrid system; summary of the method: as §1
Vibrio cholerae [12] = assay: Inhibition of Vibrio cholerae ToxT L113P mutant N-terminal domain dimerization expressed in Escherichia coli assessed as beta-galatosidase reporter gene expression at 10 uM by bacterial two-hybrid system; summary of the method: as §1
[13] = biological target: T1, TCP pilus virulence regulatory protein (Vibrio cholerae serotype O1 (strain ATCC 39541 / Classical Ogawa 395 /O395)); assay: Inhibition of Vibrio cholerae wild type ToxT N-terminal domain dimerization expressed in Escherichia coli assessed as beta-galatosidase reporter gene expression at 10 uM by bacterial two-hybrid system; summary of the method: as §1
[14] = biological target: T1, TCP pilus virulence regulatory protein (Vibrio cholerae serotype O1 (strain ATCC 39541 / Classical Ogawa 395 /O395)); assay: Inhibition of Vibrio cholerae wild type ToxT N-terminal domain dimerization expressed in Escherichia coli assessed as beta-galatosidase reporter gene expression at 35 uM by bacterial two-hybrid system; summary of the method: as §1
[15] = biological target: T1, TCP pilus virulence regulatory protein (Vibrio cholerae serotype O1 (strain ATCC 39541 / Classical Ogawa 395 /O395)); assay: Inhibition of ToxT-mediated transcriptional activation of tcpA promoter in Vibrio cholerae O395deltalacZ assessed as beta-galactosidase expression at 100 uM relative to control; design: scale not given: the % may be the effect or the level left

With O=C(O)CCN1C(=O)c2cccc3cccc(c23)C1=O the Activity [1] was “Active”.

In the case of COC(=O)CCCN1C(=O)c2cccc3cccc(c23)C1=O, the Activity [1] is reported as “Active”.

With O=C(O)C1CCCC(N2C(=O)c3cccc4cccc(c34)C2=O)C1 (centres undefined) the Activity [1] was “Active”.

With O=C(O)CCCN1C(=O)c2cccc3cccc(c23)C1=O the Activity [2] was 3%, the Activity [3] was “Active” and the Activity [4] was “Active”. The Activity [5] was 3%, the Activity [6] was 15% and the Activity [7] was 15%. For the same molecule, the Activity [8] was 15%, the Activity [1] was “Active” and the Activity (Vibrio cholerae [9]) was “inactive”. For the same molecule, the Activity [10] was 3%, the Activity [11] was “Active” and the Activity (Vibrio cholerae [12]) was “inactive”. For the same molecule, the Activity [13] was “Active”, the Activity [14] was “Active” and the Activity [15] was 3%.

With O=C(O)CN1C(=O)c2cccc3cccc(c23)C1=O the Activity [1] was “Active”.
